# Lmaj promast = Leishmania major promastigote growth inhibition, primary screen | inhibition, % at 10 µM | Leishmania major promastigotes, resazurin fluorescence viability | 200,000 compounds, 9% hits; in the data active means inhibition above about 50%;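 further: promastigotes grown with compound for 44 hours at 28 °C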
# NALP3 yeast inh = NALP3 inflammasome inhibitors in reconstituted yeast, primary screen, luminescence, uHTS | Yeast reconstituted NLRP3/ASC/caspase-1, beta-gal luminescence, 24 h | inhibition, % at 10 µM | 330,000 compounds, 0.39% hits | AID 2825, 2010;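 active means inhibition of 50% or more; inactive means inhibition below 50%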;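 further: plate controls were induced DMSO wells for no effect and uninduced yeast grown without galactose for full effect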
# PolyA inhibitor = polyadenylation inhibitors in yeast reporter cells, primary screen, luminescence, S. cerevisiae | S. cerevisiae SKY197-pL101 polyadenylation reporter, beta-gal luminescence; efflux-impaired pdr1/pdr3 knockout yeast; score 100 = 6 SD above DMSO | activity score, % at 12 µM | 300,000 compounds, 0.02% hits | AID 1875, 2009;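 active means lowest replicate activity score at least 50, where 100 means six control SD above control mean; inconclusive means lowest score under 50 but half or more replicates reach 50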;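 further: yeast exposed to compound for 9 h at 30 °C; higher score means more reporter readthrough which indicates perturbed polyadenylation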
# NALP1 yeast inh = NALP1 inflammasome inhibitors in reconstituted yeast, colorimetric, S. cerevisiae, triplicate retest | inhibition, % at 10 µM | S. cerevisiae NALP1/ASC/caspase-1 growth, X-gal OD620, 72 h | 280,000 compounds, 0.61% hits; in the data active means inhibition mostly above about 24%, no sharp cut-off; inactive means mostly below about 32%
# T cruzi repl = inhibitors of intracellular T. cruzi growth, primary screen, luminescence, NIH3T3 host cells | inhibition, % (test concentration not listed) | AID 1885, 2009 | T. cruzi beta-gal in NIH3T3, 90 h | 300,000 compounds, 1.4% hits;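 active means mean inhibition across valid replicates above about 55%, limit read from the data; inconclusive means mean below that limit but half or more replicates reach it; inactive means mean below it, under half of replicates reach it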;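 further: signal also drops with host cell toxicity which is not excluded here; 0% = plate median of DMSO wells and 100% = zero luminescence signal; higher percent means less beta-gal luminescence so fewer parasites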
#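 Read-out: Parasite load inhibition, % | Test system: Mouse NIH/3T3 fibroblasts infected with β-gal-expressing T. cruzi Tulahuen C4 | Amount: 5,000 cells/well | Medium: DMEM, 2% fetal bovine serum | Signal: GalScreen β-gal luminescence, detergent lysis, 60 min | Timing: 3 h attach, ≥90 h co-culture | Also added: Tulahuen C4 trypomastigotes, 5000/well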
# Calb FLC = C. albicans growth inhibition with fluconazole, primary screen, CaCi-2 strain, Alamar Blue fluorescence. C. albicans CaCi-2 + fluconazole, 48 h. growth inhibition, % (concentration not given with the values). 300,000 compounds, 0.57% hits. AID 1979, 2009;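 active means growth inhibition above about 58% in most replicates, limit read from the data, passing the limit was not always enough; inconclusive means exactly half the replicates above a set limit; inactive means most replicates below a set limit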;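 further: all wells also contain fluconazole at 8 µg/ml as a sub-toxic cotreatment; 0% = median of DMSO wells and 100% = median of geldanamycin control wells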
# An asterisk follows results filed as active; ? = inconclusive; . = not tested or not shown. Shown is part of a subset that was picked to be rich in hits.
SMILES,Lmaj promast,NALP3 yeast inh,PolyA inhibitor,NALP1 yeast inh,T cruzi repl,Calb FLC
CC(=O)Oc1c(-c2ccc(Br)o2)oc2ccccc2c1=O,.,34,21,-8,-5,85*
O=C1CC(N2CCN(Cc3ccccc3)CC2)C(=O)N1CCc1ccccc1 (configuration not stated),88*,7,5,6,21,-4
O=C(Cc1c(F)cccc1Cl)N1CCN(S(=O)(=O)c2cccs2)CC1,.,4,.,.,.,.
CSc1ncccc1C(=O)OCC(=O)NC(=O)NCCC(C)C,3,14,20,-15,14,-16
COc1ccc(NC(=O)c2ccc(=O)[nH]c2)cc1S(=O)(=O)N1CCCCC1,56*,8,2,27,-21,6
CC(=O)c1cnc2nc(SCc3ccc(C)cc3)nn2c1C,.,33,9,3,4,-1
CCSc1nc(-c2ccc(OC)cc2)cc(-c2ccccc2)c1C#N,0,11,-6,-6,16,-5
Cc1cccc(OCCNc2cc(N3CCN(C)CC3)ccc2[N+](=O)[O-])c1,48,42,-1,-1,67*,-1
CC1CCCC(C)N1C(=O)COC(=O)Cn1cnc2c1c(=O)n(C)c(=O)n2C (configuration not stated),.,10,15,.,-14,2
COc1ccc(CNC(=O)C2CCN(S(=O)(=O)N3CCCC3)CC2)c(OC)c1,.,10,19,0,2,-3
CC1CCN(Cc2nnnn2CCCC(=O)N(C)C(C)c2ccccn2)CC1 (configuration not stated),.,8,-5,7,2,-3
CCOc1ccc(S(=O)(=O)NCCC(=O)NCC(c2ccco2)N2CCCCC2)cc1 (configuration not stated),.,5,.,.,.,.
C=CCN(c1ccccc1OC)S(=O)(=O)c1cccc(C(=O)OCC(=O)c2c[nH]c3ccccc23)c1,97*,16,7,.,36,-14
COc1cccc(-c2ncc3ccccc3c2COC(=O)N2CCCCC2)c1,.,8,.,.,.,.
NC(=O)N=Nc1c(O)n(Cc2ccccc2)c2ccc(Br)cc12,.,14,-15,9,21,7
O=C(Cc1ccc(Br)cc1)NCc1ccccc1,.,39,3,17,-17,-1
O=C(O)C1C2CCC(O2)C1C(=O)Nc1ccc(O)cc1 (configuration not stated),39,-26,-2,15,-10,7
COCCNC(=O)CSc1nc(N)c(NC(=O)c2ccccc2F)c(=O)[nH]1,-2,-11,3,30,2,6
O=C(c1cc(Cl)ccc1O)N1CCN(S(=O)(=O)Cc2ccccc2)CC1,.,15,.,.,.,.
Clc1cccc(OCCCCN2CCCCC2)c1,.,26,-1,29,15,-13
CC1(C)NC(=O)N(CC(=O)OCC(=O)Nc2cc(S(=O)(=O)N3CCCCC3)ccc2Cl)C1=O,70*,12,-5,25,-17,-21
O=c1[nH]c2ccccc2cc1CN(Cc1cccnc1)S(=O)(=O)c1ccc([N+](=O)[O-])cc1,.,19,-1,22,56*,-4
O=[N+]([O-])c1ccc2c(c1Nc1ccccc1Cl)=NC1(CCCCC1)N=2,.,26,13,-17,-8,-2
O=C(CSc1nc2c(c(=O)n1-c1ccc(Cl)cc1)SCC2)N1CCCC1,-9,10,-1,1,12,6
COc1ccc(Cc2noc(CN(C)CCc3ccccc3)n2)cc1OC,.,-6,-1,15,7,4
SMILES,Lmaj promast,NALP3 yeast inh,PolyA inhibitor,NALP1 yeast inh,T cruzi repl,Calb FLC
CC(O)CNCc1cccc2ccccc12 (configuration not stated),-3,-12,7,2,-2,3
O=C(Nc1cccc(Cl)c1)Nc1csc([N+](=O)[O-])c1,.,47,16,4,64*,-1
COc1ccc2[nH]c(=O)c(CN(Cc3cccs3)C(=S)Nc3ccccc3)cc2c1,98*,11,5,8,37,-11
COC(=O)c1ccc(CSc2nc3ccccc3c(=O)n2Cc2ccco2)o1,97*,13,-13,33,21,-12
Cc1ccc(N(CCC(=O)N2CCOCC2)S(=O)(=O)c2ccccc2)cc1,.,10,.,.,.,.
O=C(Nc1cccc(C(F)(F)F)c1)c1cccnn1,.,19,-9,10,3,-2
CC(C)(c1ccccc1)c1ccc(OCC(O)CNC2CCN(Cc3ccccc3)CC2)cc1 (configuration not stated),101*,40,3,15,62*,33
CCOP(=O)(OCC)c1nc(-c2cccc3ccccc23)oc1NCc1ccc(OC)cc1,71*,13,-2,9,57*,-5
N#Cc1cnn2ccc(-c3cc(N4CCOCC4)ccc3[N+](=O)[O-])nc12,1,17,9,-6,8,-25
N#CC1(NC(=O)Cn2ncc(Cl)c(Cl)c2=O)CCCCC1,.,-2,-15,.,63*,.
CCN(CC)S(=O)(=O)c1cccc(C(=O)Nc2cc3oc4ccccc4c3cc2OC)c1,80*,4,6,12,30,0
Cc1nc(NC(=O)CN2CCOCC2)sc1-c1ccccc1,51*,-15,-9,5,4,43
c1ccc(-c2nc(NCC3CCCO3)c3oc4ccccc4c3n2)cc1 (configuration not stated),55*,29,-51,-2,40,24
O=C(Nc1ccc(NC(=O)C2CCCCC2)nc1)c1cccs1,99*,-9,-8,-1,1,34
CC(=O)Nc1ccc(S(=O)(=O)N2CC3(C)CC2CC(C)(C)C3)cc1 (configuration not stated),47,1,-11,12,-4,1
Cc1cc(Nc2ccc(Cl)cc2)nc(NCc2ccccc2)n1,100*,26,10,76*,43,?
C=C(C)[C@@H]1CCC2(C(=O)O)CC[C@]3(C)[C@H](CC[C@@H]4[C@@]5(C)CCC(=O)C(C)(C)[C@@H]5CC[C@]43C)[C@@H]12 (some centres not stated),-6,23,26,37,-16,3
Cc1cc(N=Cc2c(O)n(-c3ccc(C)c(C)c3)c(=O)c3ccccc23)no1,54*,.,.,31,.,.
COc1ccc(/C=C/C(=O)NC(=S)NNC(=O)c2cccnc2)cc1,93*,17,19,-48,-13,-15
